The species named for one assay is Mus musculus. The assay can be described thus: Inhibitory potency evaluated against electrically evoked contractions of mouse vas deferens. It is filed as functional, organism-based. In a few lines:
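Electrically stimulated twitch of isolated mouse vas deferens (δ assay). IC50 is the concentration giving half-maximal twitch inhibition, taken from six to eight computed log dose-response curves with six concentrations each. [Met]enkephalin IC50 was run on the same preparation. Each IC50 was corrected by the ratio of the mean of all [Met]enkephalin IC50s to that assay's [Met]enkephalin IC50.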

The next assay deals with Mu-type opioid receptor (Rattus norvegicus, UniProt P33535). The assay can be described thus: Inhibition of [3H]DAGO binding to rat brain membrane Opioid receptor mu 1.
Another assay is filed under the species Cavia porcellus. The assay can be described thus: Inhibitory potency evaluated against electrically evoked contractions of guinea pig ileum. In kind it is functional, organism-based. The method, boiled down:
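Electrically stimulated twitch of isolated guinea pig ileum (μ assay). IC50 is the concentration giving half-maximal twitch inhibition, taken from six to eight computed log dose-response curves with six concentrations each. [Met]enkephalin IC50 was run on the same preparation. Each IC50 was corrected by the ratio of the mean of all [Met]enkephalin IC50s to that assay's [Met]enkephalin IC50.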

Assay [1] is described as follows: Ratio of IC50 for MVD to GPI. It is filed as functional.
Assay [2] concerns the target Delta-type opioid receptor (Rattus norvegicus, UniProt P33533). The assay can be described thus: Inhibition of [3H]DTLET binding torat brain membrane Opioid receptor delta 1.

Each structure is given as a SMILES string.

Sequence of Mu-type opioid receptor (P33535 whole entry): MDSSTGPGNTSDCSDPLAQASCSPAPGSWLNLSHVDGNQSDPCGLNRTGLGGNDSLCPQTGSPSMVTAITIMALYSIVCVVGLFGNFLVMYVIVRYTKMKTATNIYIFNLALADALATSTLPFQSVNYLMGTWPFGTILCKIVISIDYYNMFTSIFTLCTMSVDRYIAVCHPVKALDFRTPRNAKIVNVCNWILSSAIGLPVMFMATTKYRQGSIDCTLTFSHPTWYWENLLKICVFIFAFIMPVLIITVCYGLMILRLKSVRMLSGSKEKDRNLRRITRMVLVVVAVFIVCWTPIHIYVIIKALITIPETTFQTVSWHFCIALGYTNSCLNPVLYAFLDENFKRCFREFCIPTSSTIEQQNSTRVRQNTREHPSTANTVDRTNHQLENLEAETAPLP
Sequence of Delta-type opioid receptor (P33533 whole entry): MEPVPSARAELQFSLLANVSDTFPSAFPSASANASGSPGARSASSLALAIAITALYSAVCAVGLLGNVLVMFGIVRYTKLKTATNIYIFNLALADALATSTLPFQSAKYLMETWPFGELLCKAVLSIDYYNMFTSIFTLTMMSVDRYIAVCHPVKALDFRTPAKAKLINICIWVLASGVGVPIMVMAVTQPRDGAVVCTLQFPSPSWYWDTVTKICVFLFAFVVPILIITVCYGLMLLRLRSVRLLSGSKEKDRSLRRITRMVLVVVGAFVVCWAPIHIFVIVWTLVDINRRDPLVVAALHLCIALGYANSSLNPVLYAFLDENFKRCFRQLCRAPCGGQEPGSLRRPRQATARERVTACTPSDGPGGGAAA

The IC50 is the concentration that gives 50% inhibition. In general, Ki refers to the equilibrium dissociation constant of an inhibitor or competing ligand from its target. With `CC(C)C[C@H](NC(=O)[C@H](Cc1ccccc1)NC(=O)CNC(=O)[C@@H](COC(C)(C)C)NC(=O)[C@@H](N)Cc1ccc(O)cc1)C(=O)N[C@H](C(=O)O)[C@@H](C)O`, the IC50 in the assay filed under Mus musculus came to 1.07 nM; in the assay filed under Cavia porcellus, 1800 nM. Moreover, the Ki on Mu-type opioid receptor came to 374 nM; in assay [2], 6.14 nM. Further, the Ratio in assay [1] was determined as 0.0006.

Turning to `CC(C)C[C@H](NC(=O)[C@H](Cc1ccccc1)NC(=O)CNC(=O)[C@H](NC(=O)[C@@H](N)Cc1ccc(O)cc1)[C@@H](C)OC(C)(C)C)C(=O)N[C@H](C(=O)O)[C@@H](C)O`, the IC50 stood at 1190 nM in the assay listed under Mus musculus and 11400 nM in the assay listed under Cavia porcellus. Moreover, the Ki on Mu-type opioid receptor stood at 4500 nM; in assay [2], 866 nM. Also, the Ratio in assay [1] was 0.1.

In the case of `CC(C)C[C@H](NC(=O)[C@H](Cc1ccccc1)NC(=O)CNC(=O)[C@@H](NC(=O)[C@@H](N)Cc1ccc(O)cc1)[C@@H](C)O)C(=O)N[C@H](C(=O)O)[C@@H](C)OC(C)(C)C`, the IC50 in the assay listed under Mus musculus turned out to be 0.75 nM; in the assay filed under Cavia porcellus, 204 nM. The Ki at Mu-type opioid receptor was found to be 64.6 nM; in assay [2], 3.1 nM. The Ratio in assay [1] was found to be 0.0037.

`CC(C)C[C@H](NC(=O)[C@H](Cc1ccccc1)NC(=O)CNC(=O)[C@@H](NC(=O)[C@@H](N)Cc1ccc(O)cc1)[C@@H](C)O)C(=O)N[C@H](C(=O)O)[C@@H](C)O`: the values for the IC50 in the assay listed under Mus musculus and in the assay listed under Cavia porcellus were 0.15 nM and 460 nM, respectively. In addition, the Ki worked out at 23.3 nM on Mu-type opioid receptor and 1.35 nM in assay [2]. Moreover, the Ratio in assay [1] was determined as 0.0003.

For `CC(C)C[C@H](NC(=O)[C@H](Cc1ccccc1)NC(=O)CNC(=O)[C@@H](CO)NC(=O)[C@@H](N)Cc1ccc(O)cc1)C(=O)N[C@H](C(=O)O)[C@@H](C)O`, the figures for the IC50 in the assay filed under Mus musculus and in the assay filed under Cavia porcellus were 0.4 nM and 406 nM, respectively. Besides, in assay [1], the Ratio turned out to be 0.001.

In the case of `CC(C)C[C@H](NC(=O)[C@H](Cc1ccccc1)NC(=O)CNC(=O)[C@@H](COCc1ccccc1)NC(=O)[C@@H](N)Cc1ccc(O)cc1)C(=O)N[C@H](C(=O)O)[C@@H](C)O`, the IC50 in the assay filed under Mus musculus is 0.35 nM; in the assay listed under Cavia porcellus it was 83.3 nM. Also, the values for the Ki (at Mu-type opioid receptor; in assay [2]) were 42.1 nM and 1.47 nM, respectively. For the same compound, the Ratio in assay [1] is 0.0042.

As for `CC(C)C[C@H](NC(=O)[C@H](Cc1ccccc1)NC(=O)CNC(=O)[C@@H](COC(C)(C)C)NC(=O)[C@@H](N)Cc1ccc(O)cc1)C(=O)N[C@H](C(=O)O)[C@@H](C)OC(C)(C)C`, the figures for the IC50 in the assay filed under Mus musculus and in the assay filed under Cavia porcellus were 0.6 nM and 2790 nM, respectively. Also, the Ki came to 475 nM on Mu-type opioid receptor and 4.68 nM in assay [2]. In assay [1], the Ratio amounted to 0.00021.

On to `CC(C)C[C@H](NC(=O)[C@H](Cc1ccccc1)NC(=O)CNC(=O)[C@@H](CO)NC(=O)[C@@H](N)Cc1ccc(O)cc1)C(=O)N[C@H](C(=O)O)[C@@H](C)OC(C)(C)C`, for which the IC50 in the assay filed under Mus musculus was 0.84 nM; in the assay filed under Cavia porcellus, 202 nM. Besides, the figures for the Ki (at Mu-type opioid receptor; in assay [2]) were 185 nM and 6.35 nM, respectively. Besides, the Ratio in assay [1] was 0.0041.

With `CSCC[C@H](NC(=O)[C@H](Cc1ccccc1)NC(=O)CNC(=O)CNC(=O)[C@@H](N)Cc1ccc(O)cc1)C(=O)O`, the values for the IC50 in the assay listed under Mus musculus and in the assay listed under Cavia porcellus were 13 nM and 200 nM, respectively.

In the case of `CC(C)C[C@H](NC(=O)[C@H](Cc1ccccc1)NC(=O)CNC(=O)[C@@H](NC(=O)[C@@H](N)Cc1ccc(O)cc1)[C@@H](C)OC(C)(C)C)C(=O)N[C@H](C(=O)O)[C@@H](C)O`, the Ki at Mu-type opioid receptor is above 100000 nM; in assay [2], 13000 nM.

For the origin of these results see ChEMBL document CHEMBL1124249 (J Med Chem, 1988).
